The subject of experiment [1] is HEp-2. Description: In vitro antiviral activity against vaccinia(VV) virus was determined in human laryngeal epithelioma (HEp-2,H)expressed as virus rating. Toxic level(100 ug/mL). The format is functional. Summed up:
(§1)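 Cell monolayers (18 h) infected with 320 TCID50 of virus. Compound was added within 15–30 min at half-log dilutions from 1000 to 1 μg/mL. After 72 h at 37 °C in 5% CO2, CPE was scored 0–4 by microscopy. VR = sum of (virus control − treated) scores, halved at partially toxic levels, divided by 10 × test cups per drug level.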

The subject of experiment [2] is HEp-2. Description: In vitro antiviral activity against herpes simplex type 1 (HSV-1) virus was determined in human laryngeal epithelioma (HEp-2,H)expressed as virus rating. Toxic level(100 ug/mL). The class given is functional. Summed up:
as §1

Experiment [3] has as its system Vero. Description: In vitro antiviral activity against parainfluenza type 3(para 3) virus was determined in african green monkey kidney (vero,V) expressed as virus rating. Toxic level(>1000 ug/mL). The class given is functional, Chlorocebus sabaeus. An outline of the steps:
as §1

Experiment [4] relates to HEp-2. Description: In vitro antiviral activity against parainfluenza type 3 (para3) virus was determined in human laryngeal epithelioma (HEp-2,H)expressed as virus rating. Toxic level(100 ug/mL). The format is functional. Summed up:
as §1

Experiment [5] relates to Vero. Kind of experiment: In vitro antiviral activity against vaccinia(VV) virus was determined in african green monkey kidney (vero,V) expressed as virus rating. Toxic level(>1000 ug/mL). The class given is functional, Chlorocebus sabaeus. Summed up:
as §1

The test system of experiment [6] is Vero. Description: In vitro antiviral activity against herpes simplex type 1 (HSV-1) virus was determined in african green monkey kidney (vero,V) expressed as virus rating. Toxic level(>1000 ug/mL). The class given is functional, Chlorocebus sabaeus. An outline of the steps: as §1
Experiment [7] concerns Vero. Kind of experiment: Percentage plaque reduction was determined against rift valley fever(RVF) virus in african green monkey kidney (vero,V) at a conc of <25 ug/mL. Toxic level(10 ug/mL). The class given is functional, Chlorocebus sabaeus.
Experiment [8] concerns Vero. Description: Percentage plaque reduction was determined against venezuelan equine encephalitis (VEE) virus in african green monkey kidney (vero,V) at a conc of <25 ug/mL. The format is functional, Chlorocebus sabaeus.
The subject of experiment [9] is Vero. Kind of experiment: Percentage plaque reduction was determined against venezuelan equine encephalitis (VEE) virus in african green monkey kidney (vero,V) at a conc of 250-500 ug/mL. Toxic level(10 ug/mL). The class given is functional, Chlorocebus sabaeus.
Experiment [10] relates to Vero. Description: Percentage plaque reduction was determined against rift valley fever(RVF) virus in african green monkey kidney (vero,V) at a conc of 100-250 ug/mL. Toxic level(10 ug/mL). The format is functional, Chlorocebus sabaeus.
In experiment [11] the test system is Vero. Description: Percentage plaque reduction was determined against Sandfly fever (SF) virus in african green monkey kidney (vero,V) at a conc of 25-100 ug/mL. Toxic level(10 ug/mL). The class given is functional, Chlorocebus sabaeus.
For experiment [12], the system named is Vero. Description: Percentage plaque reduction was determined against Sandfly fever (SF) virus in african green monkey kidney (vero,V) at a conc of <25 ug/mL. Toxic level(10 ug/mL). The class given is functional, Chlorocebus sabaeus. An outline of the steps:
(§2)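 Infected Vero 24-well monolayers: virus adsorbed 1 h at 37 °C, then overlaid with agar holding dilutions of compound and incubated again at 37 °C with CO₂. Plaques were stained with crystal violet and counted. Inhibition was scored as % plaque reduction bands (10-30%, 31-60%, 61-90%), each tied to a drug concentration range.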

The test system of experiment [13] is Vero. Kind of experiment: Percentage plaque reduction was determined against Sandfly fever (SF) virus in african green monkey kidney (vero,V) at a conc of 250-500 ug/mL. Toxic level(10 ug/mL). The class given is functional, Chlorocebus sabaeus.
In experiment [14] the test system is Vero. Description: Percentage plaque reduction was determined against rift valley fever(RVF) virus in african green monkey kidney (vero,V) at a conc of 250-500 ug/mL. Toxic level(10 ug/mL). The format is functional, Chlorocebus sabaeus.
Experiment [15] deals with Vero. Kind of experiment: Percentage plaque reduction was determined against yellow fever (YF) virus in african green monkey kidney (vero,V).Toxic level(10 ug/mL). The class given is functional, Chlorocebus sabaeus.
Experiment [16] has as its system Vero. Kind of experiment: Percentage plaque reduction was determined against rift valley fever(RVF) virus in african green monkey kidney (vero,V) at a conc of 25-100 ug/mL. Toxic level(10 ug/mL). The class given is functional, Chlorocebus sabaeus.
For experiment [17], the system named is Vero. Kind of experiment: In vitro antiviral activity against herpes simplex type 1 (HSV-1) virus was determined in african green monkey kidney (vero,V) expressed as virus rating. Toxic level(10 ug/mL). The class given is functional, Chlorocebus sabaeus. An outline of the steps:
as §1

Experiment [18] has as its system Vero. Kind of experiment: Percentage plaque reduction was determined against venezuelan equine encephalitis (VEE) virus in african green monkey kidney (vero,V) at a conc of 100-250 ug/mL. Toxic level(10 ug/mL). The class given is functional, Chlorocebus sabaeus.
Experiment [19] has as its system Vero. Description: Percentage plaque reduction was determined against pichinde(PICH) virus in african green monkey kidney (vero,V).Toxic level(10 ug/mL). The format is functional, Chlorocebus sabaeus. Summed up: as §2
Experiment [20] has as its system Vero. Description: Percentage plaque reduction was determined against venezuelan equine encephalitis (VEE) virus in african green monkey kidney (vero,V) at a conc of 25-100 ug/mL. Toxic level(10 ug/mL). The format is functional, Chlorocebus sabaeus.
Experiment [21] concerns Vero. Description: Percentage plaque reduction was determined against Sandfly fever (SF) virus in african green monkey kidney (vero,V) at a conc of 100-250 ug/mL. Toxic level(10 ug/mL). The class given is functional, Chlorocebus sabaeus.
Experiment [22] concerns HEp-2. Description: In vitro antiviral activity against parainfluenza type 3(para 3) virus was determined in human laryngeal epithelioma (HEp-2,H)expressed as virus rating. Toxic level(100 ug/mL). The class given is functional. Summed up:
as §1

Experiment [23] relates to Vero. Description: In vitro antiviral activity against herpes simplex type 1 (HSV-1) virus was determined in african green monkey kidney (vero,V) expressed as virus rating. Toxic level(100 ug/mL). The class given is functional, Chlorocebus sabaeus. An outline of the steps:
as §1

Experiment [24] deals with Vero. Description: In vitro antiviral activity against vaccinia(VV) virus was determined in african green monkey kidney (vero,V) expressed as virus rating. Toxic level(100 ug/mL). The class given is functional, Chlorocebus sabaeus. An outline of the steps: as §1
Experiment [25] deals with Vero. Kind of experiment: In vitro antiviral activity against parainfluenza type 3(para 3) virus was determined in african green monkey kidney (vero,V) expressed as virus rating. Toxic level(100 ug/mL). The format is functional, Chlorocebus sabaeus. An outline of the steps: as §1

Structures are written as SMILES.

On to `CSc1ncnc2c1ccn2[C@@H]1O[C@H](CO)[C@@H](O)[C@H]1O`, for which the Virus rating is on record as 1.4 in the experiment on HEp-2 [1]; 1.3 in the experiment with HEp-2 [2]; 0.9 with Vero [3]; 1.5 in the experiment with HEp-2 [4]; 1 in the experiment with Vero [5]; 0.5 with Vero [6].

On to `O=C1N=CN=C2C([C@@H]3O[C@H](CO)[C@@H](O)[C@H]3O)=NNC12` (some centres not stated), for which the Plaque reduction in the experiment on Vero [7], in the experiment on Vero [8], with Vero [9], in the experiment with Vero [10], in the experiment with Vero [11] and in the experiment on Vero [12] was 0% throughout. Moreover, the Plaque reduction with Vero [13] is on record as 0%; in the experiment with Vero [14], 0%; with Vero [15], 0%; in the experiment on Vero [16], 0%; in the experiment on Vero [18], 0%; with Vero [19], above 90%. Besides, the Plaque reduction with Vero [20] and in the experiment on Vero [21] was 0% throughout. The same compound displayed a Virus rating in the experiment on Vero [17] of 0.1.

For `NC(=O)c1ncnc2c([C@@H]3O[C@H](CO)[C@@H](O)[C@H]3O)n[nH]c12`, the Virus rating with HEp-2 [1] amounted to 0.8; in the experiment with HEp-2 [2] it was 0; in the experiment with HEp-2 [22] it was 0.4; in the experiment with Vero [23] it was 0; in the experiment with Vero [24], 0.6; in the experiment with Vero [25] it was 0.
